Screens: PubChem BioAssay, several laboratories
In the library only some 1.6% were active in any assay of this set; here they are far more common.
LANA-H2A inh – blocks KSHV LANA binding to histone H2A/H2B; cell-free LANA-H2A/H2B peptide, fluorescence polarization; inhibition, % (concentration not given with the values); 320,000 compounds, 0.6% hits; AID 2629; in the data active = inhibition mostly above about 10%, no sharp cut-off; inactive = mostly below about 6.7%
HDAC3 inhib – blocks human histone deacetylase 3; recombinant HDAC3, fluorogenic peptide/trypsin coupled, fluorescence; inhibition, % at 8.3 µM; 320,000 compounds, 0.15% hits; AID 2718; in the data active = inhibition above about 26%, passing the limit was not always enough; inconclusive = no clear call, values can overlap the other calls
Arrestin-AP2 inh – human beta-arrestin and AP2 interaction inhibition; inhibition, % at 10 µM; FITC-arrestin peptide / GST-AP2 beads, flow cytometry; AP2 beta2 appendage carries R879A mutation; 340,000 compounds, 0.31% hits;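 active = inhibition above a set limit, near 3 SD of compounds lacking own fluorescence, cut at about 54% in these data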
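System: GST-AP2 R879A glutathione beads; medium: PBS, Tween 20 0.05%, BSA 0.1%; reagent: fluorescein-tagged arrestin peptide at 50 nM final; schedule: pre-incubation 12 min, peptide binding 1 h, room temperature; detection: flow cytometry, FL1 (488/535 nm); read-out: inhibition as reduced fluorescein signal on beads, percent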
T cell HTS – T cell immune modulation candidate. 2C CD8+ T cell-vesicle binding, flow cytometry; stronger effect = lower value. response (vesicle binding), % at 7 µM. 330,000 compounds, 0.068% hits. AID 2052;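 active = response, share of CD8 T cells binding vesicles, and their 90th percentile fluorescence all below set limits, cut at about 80% in these data, passing the limit was not always enough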;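 note: values below 100% mean blocked vesicle binding to the CD8+ T cells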
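Test system: purified 2C TCR transgenic mouse naive CD8+ T cells. Probe or stimulus: QL9-peptide-loaded Drosophila micro-vesicles bearing Ld, ICAM-1 and B7-1. Incubation: binding step 1.5 h, 37 °C, antibody labelling 20 min, ice. Measured by: flow cytometry of vesicle-bound cells.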
JMJD2C inh – blocks human GASC-1 demethylase activity | Q9H3R0 | GST-JMJD2C(1-420) H3K9me3 demethylation, DELFIA europium | inhibition, % at 2.35 µM | 330,000 compounds, 0.069% hits;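 active = more than half of a compound's replicate wells show inhibition beyond 50%, single wells judged on their own value; inconclusive = some, but no more than half, of replicates pass 50% inhibition; inactive = no replicate passes 50% inhibition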;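 note: signal counts dimethyl H3K9 product captured on neutravidin plate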
Pemphigus Ab inh – inhibitors of pemphigus antibody binding to human desmoglein-3. P32926. DSG3-coupled beads, scFv-anti-DSG3-GFP binding, flow cytometry; stronger effect = lower value. binding (percent of control), % at 10 µM. 310,000 compounds, 0.48% hits;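 active = binding more than 3 SD below its plate's average and above zero; inconclusive = below that plate limit but binding exactly zero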
Target sequence (P32926 whole entry, looked up): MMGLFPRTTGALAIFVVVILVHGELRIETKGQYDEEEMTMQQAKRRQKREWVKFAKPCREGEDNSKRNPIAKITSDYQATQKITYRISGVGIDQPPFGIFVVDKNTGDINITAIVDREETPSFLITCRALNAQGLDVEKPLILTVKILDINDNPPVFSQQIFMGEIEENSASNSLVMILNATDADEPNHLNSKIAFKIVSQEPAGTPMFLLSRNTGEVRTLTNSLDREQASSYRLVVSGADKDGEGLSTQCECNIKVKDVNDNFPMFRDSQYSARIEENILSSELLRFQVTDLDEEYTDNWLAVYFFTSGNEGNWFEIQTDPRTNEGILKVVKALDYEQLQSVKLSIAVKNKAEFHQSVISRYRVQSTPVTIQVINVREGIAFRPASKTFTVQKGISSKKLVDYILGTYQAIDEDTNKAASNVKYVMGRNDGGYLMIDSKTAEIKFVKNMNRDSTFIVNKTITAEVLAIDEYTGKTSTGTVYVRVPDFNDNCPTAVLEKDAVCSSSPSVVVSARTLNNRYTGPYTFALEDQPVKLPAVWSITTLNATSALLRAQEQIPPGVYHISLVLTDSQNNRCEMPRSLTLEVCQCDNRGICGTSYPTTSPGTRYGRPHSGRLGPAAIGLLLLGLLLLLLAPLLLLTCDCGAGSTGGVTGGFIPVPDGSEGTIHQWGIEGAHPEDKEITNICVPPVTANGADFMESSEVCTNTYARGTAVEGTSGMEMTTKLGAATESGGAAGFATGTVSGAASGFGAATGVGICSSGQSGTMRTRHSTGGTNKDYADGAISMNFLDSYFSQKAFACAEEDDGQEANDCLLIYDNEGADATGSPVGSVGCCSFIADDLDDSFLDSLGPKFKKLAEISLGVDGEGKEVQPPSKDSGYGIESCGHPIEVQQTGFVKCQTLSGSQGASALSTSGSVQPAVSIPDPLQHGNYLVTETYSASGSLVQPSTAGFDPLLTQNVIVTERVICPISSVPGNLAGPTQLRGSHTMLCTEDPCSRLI
Arr AP2 CP1 – blocks beta-arrestin peptide binding to human AP2; shares compounds with Arrestin-AP2 inh; inhibition, % at 10 µM; GST-AP2 beads, FITC arrestin peptide binding, flow cytometry; GST-fused beta2-adaptin appendage, R879A mutant; 1,300 compounds, 2% hits;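 active = inhibition above a set limit, roughly 3 SD of non-fluorescent compound noise, cut at about 38% in these data; inactive = inhibition at or below that limit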;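 note: loss of bead fluorescence from 50 nM FITC arrestin peptide bound to appendage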
GST-FITC bead – GST-GSH bead binding interference, counter-screen | shares compounds with Arrestin-AP2 inh | GST-fluorescein binding to GSH beads, fluorescence | inhibition, % at 10 µM | 1,300 compounds, 2% hits;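 active = inhibition above 50%, about 3 SD of the inhibition seen with non-fluorescent compounds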;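 note: fluorescein maleimide labelled GST captured on 4 micron glutathione beads; higher means more loss of bead fluorescence from quenching or blocked binding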
Hits are given with their value; – = inactive; ? = inconclusive; · = no result given.

SMILES | LANA-H2A inh | HDAC3 inhib | Arrestin-AP2 inh | T cell HTS | JMJD2C inh | Pemphigus Ab inh | Arr AP2 CP1 | GST-FITC bead
COc1ccc(C(=O)N2CCn3c2nc2ccccc23)cc1 | – | – | – | – | – | – | · | ·
COC(=O)c1cccc(NC(=O)CN(c2ccc3c(c2)OCO3)S(C)(=O)=O)c1C | – | – | 61 | – | – | – | – | –
Cc1nn(C)cc1C(C)NC(=O)c1cc(COc2c(F)cccc2F)on1 (stereo not drawn) | – | – | – | – | – | – | · | ·
Nc1c(C(=O)NCc2cccs2)nnn1CC(=O)Nc1cccc(Cl)c1 | – | – | 99 | – | – | – | – | –
CCOc1ccccc1CN1CCCC(C(=O)c2ccc(OC)c(OC)c2)C1 (stereo not drawn) | – | ? | 54 | – | – | – | – | –
C/C(=N\NC(=O)Nc1ccccc1)c1ccc2ccccc2c1 | – | – | 93 | – | – | – | – | –
O=S(=O)(c1cccc(F)c1)N1CCc2sccc2C1c1ccc(OC(F)(F)F)cc1 (stereo not drawn) | – | – | – | – | – | – | · | ·
O=C1CN(C(=O)/C=C/c2ccccc2)CCN1 | – | – | 57 | – | – | – | – | –
CCCCSc1ncnc2[nH]ncc12 | – | – | 64 | – | – | – | – | –
CCN(CC(=O)Nc1ccc(S(=O)(=O)N2CCCC2)cc1)CC(=O)Nc1ccccc1C(F)(F)F | – | – | – | – | – | – | · | ·
CC(C)(O)C#Cc1ccc(C(=O)N2CCCC(CNS(=O)(=O)c3cccs3)C2)o1 (stereo not drawn) | – | – | 61 | – | – | – | – | –
CC(C)(C)c1ccccc1NC(=O)CN1C(=O)NC2(CCCCCC2)C1=O | – | – | – | – | – | – | · | ·
COc1cccc(CN(C)C(=O)C2CCC(=O)N(Cc3cccc(F)c3)C2)c1 (stereo not drawn) | – | – | – | – | – | – | – | –
COc1ccc(F)cc1C(=O)C1CCCN(Cc2cn(C)c3ccccc23)C1 (stereo not drawn) | – | – | 54 | – | – | – | – | –
CCOc1ccc(NC(=S)N2CCN(S(=O)(=O)c3ccccc3)CC2)cc1 | – | – | 58 | – | – | – | – | –
CCn1nnnc1SCC(=O)N1c2ccccc2NC(=O)CC1C (stereo not drawn) | – | – | – | – | – | – | · | ·
COc1ccc(NC(=O)CN(C)C(=O)C(NC(=O)c2ccco2)C(C)C)cc1 (stereo not drawn) | · | · | 61 | · | · | – | – | –
COc1cc2c(cc1NC(=O)Cc1ccc(C)cc1)oc1ccccc12 | – | – | – | – | – | – | – | –
COc1ccccc1NS(=O)(=O)c1cc(NC(=O)c2sc3cc(Cl)ccc3c2Cl)ccc1C | – | – | 105 | – | – | – | – | –
COc1cc2c(cc1NC(=O)CSc1cccc[n+]1[O-])oc1ccccc12 | – | – | 56 | – | – | – | – | –
O=C(Nc1ccc(Cl)cc1)C1C2CCCCC21 (stereo not drawn) | – | – | – | – | – | – | · | ·
COc1ccccc1N1CCN(C(=O)COc2cccc(C)c2C)CC1 | · | · | 61 | – | – | – | – | –
Cc1ccc(S(=O)(=O)NCC(=O)N(CC(=O)NCC2CCCO2)Cc2ccccc2Cl)cc1 (stereo not drawn) | – | – | – | – | – | – | · | ·
COc1cc(OC)cc(C(=O)Nc2nc3ccc(S(C)(=O)=O)cc3s2)c1 | – | – | 104 | – | – | – | – | –
